ChEMBL document CHEMBL5058577, “EUbOPEN Chemogenomics Library 2 (Multiplex)” (2022)

Tested on: U2OS
Test: Multiplex assay against U2OS
Format: toxicity, cell-based
Details: human
In short: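 Imaging took place on a CQ1 microscope at 37°C and 5% CO2 once compound had been added to live cells stained at seeding with Hoechst33342, BioTracker Green Microtubule Cytoskeleton Dye, MitoTracker Red and Annexin V Alexa Fluor 680. CellPathfinder machine-learning gating classed cells as Hoechst high-intensity objects or normal cells, classed normal cells as having healthy, pyknosed or fragmented nuclei, and classed pyknosed cells as mitotic or apoptotic. Tubulin, mitochondrial-mass and membrane-permeability phenotypes are per cents of the healthy-nucleus cells.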

[1] = 12 h, 1 µM, compound concentration 1 uM, replicate 1
[2] = 12 h, 1 µM, compound concentration 1 uM, replicate 2
[3] = 12 h, 10 µM, compound concentration 10 uM, replicate 1
[4] = 12 h, 10 µM, compound concentration 10 uM, replicate 2
[5] = 24 h, 1 µM, compound concentration 1 uM, replicate 1
[6] = 24 h, 1 µM, compound concentration 1 uM, replicate 2
[7] = 24 h, 10 µM, compound concentration 10 uM, replicate 1
[8] = 24 h, 10 µM, compound concentration 10 uM, replicate 2
[9] = 48 h, 1 µM, compound concentration 1 uM, replicate 1
[10] = 48 h, 1 µM, compound concentration 1 uM, replicate 2
[11] = 48 h, 10 µM, compound concentration 10 uM, replicate 1
[12] = 48 h, 10 µM, compound concentration 10 uM, replicate 2

For `N[C@](CC1c2ccccc2Oc2ccccc21)(C(=O)O)[C@H]1C[C@@H]1C(=O)O`, which “Population Apoptotic (%)” value [1] is on record?
The value was 80%.

What about the “Population Fragmented Nuclei (%)” value [1] of the same compound?
Its value is 22%.

What about the “Population Healthy Nuclei (%)” value [1] of the same compound?
Its value is 67%.

And the “Population Hoechst High Intensity Objects (%)” value [1]?
Its value is 1%.

And the “Population Membrane Permeable-Phenotype (%)” value [1]?
The value was 6%.

What about the “Population Mitochondria Different-Phenotype (%)” value [1] of the same compound?
The value was 2%.

And the “Population Mitotic Cells (%)” value [1]?
Its value is 20%.

What about the “Population Normal (%)” value [1] of the same compound?
Its value is 98%.

And the “Population Pyknosed Nuclei (%)” value [1]?
Its value is 9%.

And the “Population Tubulin-Different-Phenotype (%)” value [1]?
The value was 4%.

What about the “Total Cell Count” value [1] of the same compound?
Its value is 218.

What about the “Population Apoptotic (%)” value [2] of the same compound?
The value was 72%.

And the “Population Fragmented Nuclei (%)” value [2]?
The value was 10%.

And the “Population Healthy Nuclei (%)” value [2]?
The value was 79%.

What about the “Population Membrane Permeable-Phenotype (%)” value [2] of the same compound?
The value was 1%.

What about the “Population Mitochondria Different-Phenotype (%)” value [2] of the same compound?
Its value is 8%.

And the “Population Mitotic Cells (%)” value [2]?
The value was 27%.

And the “Population Tubulin-Different-Phenotype (%)” value [2]?
Its value is 3%.

What about the “Total Cell Count” value [2] of the same compound?
The value was 114.

And the “Population Apoptotic (%)” value [3]?
Its value is 84%.

What about the “Population Fragmented Nuclei (%)” value [3] of the same compound?
The value was 18%.

What about the “Population Healthy Nuclei (%)” value [3] of the same compound?
Its value is 72%.

And the “Population Hoechst High Intensity Objects (%)” value [3]?
The value was 3%.

And the “Population Membrane Permeable-Phenotype (%)” value [3]?
The value was 5%.

And the “Population Mitochondria Different-Phenotype (%)” value [3]?
The value was 3%.

What about the “Population Mitotic Cells (%)” value [3] of the same compound?
Its value is 16%.

And the “Population Normal (%)” value [3]?
Its value is 96%.

And the “Population Pyknosed Nuclei (%)” value [3]?
Its value is 8%.

And the “Population Tubulin-Different-Phenotype (%)” value [3]?
Its value is 2%.

And the “Total Cell Count” value [3]?
Its value is 295.

And the “Population Apoptotic (%)” value [4]?
Its value is 83%.

What about the “Population Fragmented Nuclei (%)” value [4] of the same compound?
Its value is 19%.

What about the “Population Healthy Nuclei (%)” value [4] of the same compound?
The value was 76%.

What about the “Population Hoechst High Intensity Objects (%)” value [4] of the same compound?
Its value is 0%.

And the “Population Membrane Permeable-Phenotype (%)” value [4]?
The value was 7%.

And the “Population Mitochondria Different-Phenotype (%)” value [4]?
The value was 0%.

What about the “Population Normal (%)” value [4] of the same compound?
The value was 100%.

And the “Population Pyknosed Nuclei (%)” value [4]?
The value was 4%.

What about the “Total Cell Count” value [4] of the same compound?
Its value is 141.

What about the “Population Apoptotic (%)” value [5] of the same compound?
The value was 78%.

What about the “Population Fragmented Nuclei (%)” value [5] of the same compound?
The value was 20%.

And the “Population Healthy Nuclei (%)” value [5]?
Its value is 70%.

And the “Population Hoechst High Intensity Objects (%)” value [5]?
The value was 1%.

What about the “Population Membrane Permeable-Phenotype (%)” value [5] of the same compound?
Its value is 1%.

What about the “Population Mitochondria Different-Phenotype (%)” value [5] of the same compound?
The value was 1%.

What about the “Population Mitotic Cells (%)” value [5] of the same compound?
Its value is 21%.

What about the “Population Normal (%)” value [5] of the same compound?
The value was 98%.

What about the “Population Pyknosed Nuclei (%)” value [5] of the same compound?
Its value is 8%.

And the “Population Tubulin-Different-Phenotype (%)” value [5]?
The value was 1%.

What about the “Total Cell Count” value [5] of the same compound?
The value was 272.

What about the “Population Apoptotic (%)” value [6] of the same compound?
Its value is 63%.

What about the “Population Fragmented Nuclei (%)” value [6] of the same compound?
The value was 14%.

What about the “Population Healthy Nuclei (%)” value [6] of the same compound?
The value was 77%.

What about the “Population Hoechst High Intensity Objects (%)” value [6] of the same compound?
The value was 0%.

What about the “Population Membrane Permeable-Phenotype (%)” value [6] of the same compound?
The value was 4%.

And the “Population Mitochondria Different-Phenotype (%)” value [6]?
Its value is 5%.

And the “Population Mitotic Cells (%)” value [6]?
The value was 36%.

And the “Population Normal (%)” value [6]?
The value was 99%.

What about the “Population Tubulin-Different-Phenotype (%)” value [6] of the same compound?
The value was 2%.

And the “Total Cell Count” value [6]?
The value was 137.

What about the “Population Apoptotic (%)” value [7] of the same compound?
Its value is 80%.

And the “Population Fragmented Nuclei (%)” value [7]?
The value was 13%.

What about the “Population Healthy Nuclei (%)” value [7] of the same compound?
Its value is 79%.

And the “Population Hoechst High Intensity Objects (%)” value [7]?
The value was 3%.

And the “Population Membrane Permeable-Phenotype (%)” value [7]?
Its value is 3%.

And the “Population Mitochondria Different-Phenotype (%)” value [7]?
Its value is 3%.

And the “Population Mitotic Cells (%)” value [7]?
Its value is 20%.

What about the “Population Normal (%)” value [7] of the same compound?
Its value is 96%.

And the “Population Pyknosed Nuclei (%)” value [7]?
The value was 7%.

What about the “Population Tubulin-Different-Phenotype (%)” value [7] of the same compound?
Its value is 1%.

And the “Total Cell Count” value [7]?
The value was 365.

What about the “Population Apoptotic (%)” value [8] of the same compound?
The value was 81%.

What about the “Population Fragmented Nuclei (%)” value [8] of the same compound?
Its value is 15%.

And the “Population Healthy Nuclei (%)” value [8]?
Its value is 77%.

And the “Population Hoechst High Intensity Objects (%)” value [8]?
The value was 0%.

What about the “Population Membrane Permeable-Phenotype (%)” value [8] of the same compound?
Its value is 8%.

What about the “Population Mitochondria Different-Phenotype (%)” value [8] of the same compound?
The value was 1%.

What about the “Population Mitotic Cells (%)” value [8] of the same compound?
The value was 18%.

What about the “Population Normal (%)” value [8] of the same compound?
Its value is 99%.

And the “Population Pyknosed Nuclei (%)” value [8]?
The value was 6%.

What about the “Population Tubulin-Different-Phenotype (%)” value [8] of the same compound?
Its value is 3%.

And the “Total Cell Count” value [8]?
Its value is 164.

And the “Population Apoptotic (%)” value [9]?
Its value is 89%.

And the “Population Fragmented Nuclei (%)” value [9]?
The value was 14%.

What about the “Population Healthy Nuclei (%)” value [9] of the same compound?
The value was 75%.

And the “Population Hoechst High Intensity Objects (%)” value [9]?
The value was 2%.

What about the “Population Membrane Permeable-Phenotype (%)” value [9] of the same compound?
The value was 3%.

What about the “Population Mitochondria Different-Phenotype (%)” value [9] of the same compound?
Its value is 1%.

And the “Population Mitotic Cells (%)” value [9]?
The value was 10%.

What about the “Population Normal (%)” value [9] of the same compound?
The value was 97%.

What about the “Population Pyknosed Nuclei (%)” value [9] of the same compound?
The value was 9%.

And the “Population Tubulin-Different-Phenotype (%)” value [9]?
Its value is 1%.

And the “Total Cell Count” value [9]?
Its value is 403.

What about the “Population Apoptotic (%)” value [10] of the same compound?
The value was 85%.

What about the “Population Fragmented Nuclei (%)” value [10] of the same compound?
The value was 16%.

What about the “Population Healthy Nuclei (%)” value [10] of the same compound?
The value was 72%.

What about the “Population Hoechst High Intensity Objects (%)” value [10] of the same compound?
Its value is 1%.

And the “Population Membrane Permeable-Phenotype (%)” value [10]?
Its value is 5%.

What about the “Population Mitochondria Different-Phenotype (%)” value [10] of the same compound?
Its value is 3%.

What about the “Population Mitotic Cells (%)” value [10] of the same compound?
The value was 15%.

And the “Population Normal (%)” value [10]?
Its value is 98%.

What about the “Population Pyknosed Nuclei (%)” value [10] of the same compound?
The value was 10%.

And the “Population Tubulin-Different-Phenotype (%)” value [10]?
Its value is 4%.

What about the “Total Cell Count” value [10] of the same compound?
The value was 190.

What about the “Population Apoptotic (%)” value [11] of the same compound?
Its value is 90%.

What about the “Population Fragmented Nuclei (%)” value [11] of the same compound?
The value was 15%.

And the “Population Healthy Nuclei (%)” value [11]?
Its value is 77%.

And the “Population Hoechst High Intensity Objects (%)” value [11]?
The value was 1%.

What about the “Population Membrane Permeable-Phenotype (%)” value [11] of the same compound?
The value was 4%.

What about the “Population Mitochondria Different-Phenotype (%)” value [11] of the same compound?
The value was 3%.

And the “Population Mitotic Cells (%)” value [11]?
The value was 10%.

What about the “Population Normal (%)” value [11] of the same compound?
The value was 98%.

What about the “Population Pyknosed Nuclei (%)” value [11] of the same compound?
The value was 7%.

And the “Population Tubulin-Different-Phenotype (%)” value [11]?
The value was 2%.

What about the “Total Cell Count” value [11] of the same compound?
Its value is 554.

And the “Population Apoptotic (%)” value [12]?
Its value is 81%.

What about the “Population Fragmented Nuclei (%)” value [12] of the same compound?
The value was 12%.

What about the “Population Healthy Nuclei (%)” value [12] of the same compound?
Its value is 78%.

And the “Population Hoechst High Intensity Objects (%)” value [12]?
Its value is 0%.

What about the “Population Membrane Permeable-Phenotype (%)” value [12] of the same compound?
Its value is 7%.

And the “Population Mitochondria Different-Phenotype (%)” value [12]?
The value was 1%.

What about the “Population Mitotic Cells (%)” value [12] of the same compound?
The value was 18%.

And the “Population Normal (%)” value [12]?
Its value is 100%.

And the “Population Pyknosed Nuclei (%)” value [12]?
Its value is 9%.

What about the “Population Tubulin-Different-Phenotype (%)” value [12] of the same compound?
Its value is 3%.

And the “Total Cell Count” value [12]?
The value was 238.
